High-throughput results as filed in PubChem BioAssay.
Rows were chosen to be rich in hits. Some 2.9% of all compounds tested hit in one or more screens of this group.
TRPC6 inh = inhibitors of mouse TRPC6 channel; 1.1% of 310,000 active; B-score at 10 µM; HEK293-TRPC6, membrane potential dye, ACh-evoked depolarization; stronger effect = lower value;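 active means B-score under library mean minus 3 SD, initial fluorescence not abnormally high, positive integrated signal ratio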;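 further: B-score derived from integrated fluorescence ratio over the kinetic read; more negative B-score means stronger inhibition of depolarization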
TRPC4 agonist = activators of mouse TRPC4 channel. Q9QUQ5. HEK293 TRPC4beta/mu-opioid, Fluo4 calcium fluorescence; stronger effect = higher value. B-score at 10 µM. 0.49% of 310,000 active. AID 2237;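 active means B-score above 5 SD of library B-scores, and initial fluorescence ratio not above library mean plus 5 SD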;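 further: positive B-score marks a calcium rise read as TRPC4 activation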
Target sequence (Q9QUQ5 whole entry, looked up): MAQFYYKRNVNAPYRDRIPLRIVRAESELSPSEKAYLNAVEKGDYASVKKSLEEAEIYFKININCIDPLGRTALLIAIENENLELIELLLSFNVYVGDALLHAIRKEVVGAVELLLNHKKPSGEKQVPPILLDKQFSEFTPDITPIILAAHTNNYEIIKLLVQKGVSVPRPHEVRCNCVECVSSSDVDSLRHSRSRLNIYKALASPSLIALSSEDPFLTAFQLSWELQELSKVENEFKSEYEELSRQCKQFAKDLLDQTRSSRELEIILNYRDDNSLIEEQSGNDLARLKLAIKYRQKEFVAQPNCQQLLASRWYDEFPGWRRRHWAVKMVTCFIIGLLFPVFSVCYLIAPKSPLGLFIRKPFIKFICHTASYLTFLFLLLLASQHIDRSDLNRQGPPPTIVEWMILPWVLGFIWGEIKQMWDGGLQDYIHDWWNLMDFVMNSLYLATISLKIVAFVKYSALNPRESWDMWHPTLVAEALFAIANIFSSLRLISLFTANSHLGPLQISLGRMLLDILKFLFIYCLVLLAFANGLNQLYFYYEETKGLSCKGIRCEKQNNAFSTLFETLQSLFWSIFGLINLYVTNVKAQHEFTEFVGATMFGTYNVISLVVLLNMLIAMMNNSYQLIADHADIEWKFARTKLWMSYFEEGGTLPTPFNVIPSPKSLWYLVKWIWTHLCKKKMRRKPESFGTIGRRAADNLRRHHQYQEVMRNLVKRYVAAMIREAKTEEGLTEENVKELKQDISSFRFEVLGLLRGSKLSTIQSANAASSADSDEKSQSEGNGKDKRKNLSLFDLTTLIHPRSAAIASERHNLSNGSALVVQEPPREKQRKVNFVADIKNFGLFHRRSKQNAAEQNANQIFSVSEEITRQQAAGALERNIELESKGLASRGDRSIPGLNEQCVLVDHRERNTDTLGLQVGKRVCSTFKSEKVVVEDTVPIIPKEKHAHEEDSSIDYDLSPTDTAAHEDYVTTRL
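Assay system: HEK293 stable line with TRPC4beta plus mu-opioid receptor; schedule: 45 min room-temperature Fluo4 loading, 110 s read; technique: kinetic Fluo4 calcium fluorescence; evaluation: integrated baseline-normalised fluorescence ratio, converted to per-well B score; controls: buffer (low) and maximal DAMGO (high)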
TRPC4 potent = allosteric potentiators of mouse TRPC4 channel | 0.42% of 310,000 active | HEK293 TRPC4beta/mu-opioid, DAMGO EC20, Fluo-4 Ca2+ flux; stronger effect = higher value | B-score at 10 µM;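 active means B-score of calcium response area above 5 SD of library B-scores, with initial fluorescence ratio within 5 SD of library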;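 further: B-score of integrated fluorescence ratio over time as area under calcium response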
TRPC6 activator = activators of mouse TRPC6 channel; Q61143; HEK293-TRPC6 membrane potential dye fluorescence; stronger effect = higher value; B-score at 10 µM; 0.13% of 310,000 active; AID 2550;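 active means B-score of the integrated fluorescence ratio above library mean plus 3 SD, and starting fluorescence ratio within library mean plus 5 SD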;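 further: higher score means more depolarization so channel activation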
TRPC4 block = inhibitors of mouse TRPC4 channel. Q9QUQ5. HEK293 TRPC4beta/mu-opioid, DAMGO-evoked Fluo4 calcium flux; stronger effect = lower value. B-score at 10 µM. 0.39% of 300,000 active;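 active means B-score over 3 SD under the library average, no early fluorescence shift, positive overall ratio signal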
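System: stable TRPC4beta/mu-opioid receptor HEK293 cells; Dosing: single-point compound dosing; Measured by: Fluo4 Ca2+ flux fluorescence; Read-out basis: per-well B score of integrated baseline-normalized Fluo4 ratio.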
Kir21 inh = blocks the mouse Kir2.1 inward-rectifier potassium channel | HEK293-Kir2.1, FluxOR thallium flux fluorescence; stronger effect = lower value | 0.85% of 310,000 active | P35561 | B-score at 10 µM;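 active means fluorescence ratio B-score at or below minus 3 SD of library scores, with starting-brightness B-score within 2 SD, cut at about -4.2 in these data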;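 further: channel flux triggered by added potassium and thallium sulfate stimulus; B-score of peak minus minimum fluorescence over baseline after thallium stimulus; more negative B-score means stronger Kir2.1 block with less thallium influx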
Active calls of the source: *; i = inactive; · = no result given.

SMILES	TRPC6 inh	TRPC4 agonist	TRPC4 potent	TRPC6 activator	TRPC4 block	Kir21 inh
COc1ccc(C(OCC(O)CNC(C)c2ccccc2)c2ccc(OC)cc2)cc1 (stereo not given)	i	i	i	i	i	-3
COc1ccc(OCCOCCOc2ccc(C)cc2[N+](=O)[O-])cc1	i	i	i	i	i	-0.02
O=C(Cc1cccs1)NNC(=S)NC(=O)c1ccc(F)c(F)c1	i	60*	i	i	i	0.69
CCN(CC)S(=O)(=O)c1cccc(NC(=O)CNc2cccc(S(=O)(=O)N3CCOCC3)c2)c1	i	i	i	i	i	0.59
Cc1cc(C)nc(NNS(=O)(=O)c2ccc(F)c(Cl)c2)n1	i	i	17*	i	i	-1.8
CCN1CCN(CCOCCOc2ccccc2)CC1	i	i	i	i	i	1.1
O=[N+]([O-])c1cc(CSC2=NCCN2)ccc1O	i	i	i	i	i	-0.31
COc1ccc(C(CNC(=O)Cc2ccc3ccccc3c2)N(C)C)cc1 (stereo not given)	i	135*	i	i	-6*	-1.3
O=[N+]([O-])c1ccc(Sc2ncccn2)c([N+](=O)[O-])c1	i	i	i	i	i	-1.1
CC1CN(C(=O)CSc2nnc(NC(=O)NC(C)(C)C)s2)CC(C)O1 (stereo not given)	i	i	i	i	i	2
COCCn1nnnc1C(c1cccc(OC)c1OC)N1CCN(C2CCCCC2)CC1 (stereo not given)	i	i	i	i	-6*	-0.11
Cc1ccc2c(c1)N(C(=O)CCC(=O)NCc1cccc(Cl)c1)CC(C)O2 (stereo not given)	i	i	i	i	-7*	-0.14
CN(C)C(CNC(=O)CSc1nnc(-c2ccco2)o1)c1ccccc1 (stereo not given)	i	64*	i	i	i	-2
Nc1cc(=O)nc(SCC(=O)N2CCN(c3ccccc3)CC2)n1-c1ccc(F)cc1	i	i	i	i	-6*	0.81
CCOCCCNC(=O)CN1C(=O)COc2ccc(S(=O)(=O)N3CCOCC3)cc21	i	i	i	i	i	-0.2
CC1(c2ccc(OC(F)F)cc2)NC(=O)N(CC(=O)Nc2cccnc2Cl)C1=O (stereo not given)	i	62*	i	i	i	-1
CCn1c(CCNC(=O)c2ccc(OC)cc2)nnc1SCc1ccc(Cl)c(Cl)c1	i	i	i	i	i	-6.5*
N#Cc1c2n(c(=S)n(-c3ccc(OC(F)F)cc3)c1=O)CCCCC2	i	i	13*	i	i	-2.4
CCCN(CCC)CCCNC(=O)c1cc2c(-c3ccc(OC)c(OC)c3)nn(C)c2s1	i	114*	i	i	i	1.5
CCN(CC)S(=O)(=O)c1ccc(N2CCN(C)CC2)c(NC(=O)c2cc(=O)c3ccccc3o2)c1	i	i	i	i	i	0.54
COc1ccccc1NC(=O)CSc1c2c(nc3ccccc13)CCC2	i	i	i	i	i	-10*
CCOc1ccc(S(=O)(=O)NC(C)(C)C)cc1-c1nc2c(C(C)(C)C)nn(C)c2c(=O)[nH]1	i	i	11*	i	i	-0.95
OCCCCNCc1ccc(OCc2ccc(Cl)cc2Cl)cc1	i	i	i	i	i	-7.1*
Cc1ccccc1C(=O)c1cccn1CC(=O)NC(C)c1ccc2c(c1)OCCO2 (stereo not given)	i	i	i	i	i	-1.6
CCc1cc(C(=O)Nc2cc(Cl)ccc2N2CCN(C)CC2)sc1C	i	i	i	i	i	0.39
SMILES	TRPC6 inh	TRPC4 agonist	TRPC4 potent	TRPC6 activator	TRPC4 block	Kir21 inh
Nc1ccc(C(O)(C(F)(F)F)C(F)(F)F)cc1	i	i	i	i	i	0.35
Oc1cccc(C(O)CNCc2ccc(-c3ccccc3)cc2)c1 (stereo not given)	i	i	i	i	i	-7.8*
O=C(NCCN1CCCC1)c1cccc(Cl)c1	i	i	i	i	i	3.2
CC(C)c1nnc(NC(=O)CCC(=O)N2CCN(Cc3ccccc3)CC2)s1	i	i	12*	i	i	-0.83
CN1CCN(c2ccc(S(=O)(=O)N3CCCCC3)cc2NC(=O)COc2cccc(Cl)c2)CC1	i	i	13*	i	i	-0.17
CCOc1cc(/C=N/NC(=O)CN2CCCCC2)ccc1OCc1cccc(Cl)c1	i	i	11*	i	i	-4.7*
CCCCOC(=O)/C(=C/c1cn(C)c2ccccc12)NC(=O)c1ccc(OC)cc1	i	i	i	i	i	0.4
Cc1ccn2c(-c3csc(NCc4ccco4)n3)c(C)nc2c1	i	i	i	i	-6*	0.63
O=c1[nH]c(/C=C/c2ccc([N+](=O)[O-])cc2)c([N+](=O)[O-])c(=O)[nH]1	i	i	i	i	i	-1.1
CC1=C[C@@H](C)[C@@H](c2ccccc2)OC1=O	i	61*	i	i	i	-1.1
COc1ccccc1NS(=O)(=O)c1cc(C)ccc1C	i	i	i	i	i	-4.6*
COc1ccccc1C(C)NC(=O)c1ccccc1SCC(=O)N1CCCC1 (stereo not given)	i	i	i	i	i	-0.1
O=[N+]([O-])c1nn(-c2ccccc2)n(O)c1=NC1CCN(Cc2ccccc2)CC1	i	i	i	i	i	-0.86
O=C1c2ccccc2C(=O)N1CCc1nc(-c2ccccn2)no1	i	i	i	i	i	-0.56
CCc1ccc2nc(N(CCCN(C)C)C(=O)c3ccc(S(=O)(=O)N4CCCC4)cc3)sc2c1	i	i	i	i	i	-0.6
COc1ccc2c(c1)c1ncn(CCN3CCCC3)c(=O)c1n2C	i	i	15*	i	i	-0.56
O=C(c1ccc2c(c1)OCO2)C1CCCN(Cc2cc(F)ccc2-n2cccn2)C1 (stereo not given)	i	i	i	i	-5*	0.84
NC(=O)c1nsc(C(=O)N(c2ccc3c(c2)OCO3)C(C(=O)NCC2CCCO2)c2ccc(F)cc2)c1N (stereo not given)	i	i	i	i	i	-2.1
CC(C)(C)OC(=O)N1CCC[C@H]1C(=O)N/N=C/c1cccc2nccnc12	i	i	i	i	i	-0.79
O=S(=O)(Nc1ccc(S(=O)(=O)Nc2ccccc2)cc1)c1ccccc1	i	i	11*	i	i	0
